Test results: ChEMBL document CHEMBL4152343, “Design, Synthesis, and Pharmacological Evaluation of Second-Generation Tetrahydroisoquinoline-Based CXCR4 Antagonists with Favorable ADME Properties” (J Med Chem, 2018)
pEC50, pIC50: −log10 of the molar value.

Experiments:
[1] = biological target: T1, C-X-C chemokine receptor type 4 (Homo sapiens, UniProt P61073); test: Agonist activity at CXCR4 in human CCRF-CEM cells assessed as induction of calcium release incubated for 25 mins by calcium flux assay; format: functional, cell-based
T1 sequence (P61073 whole entry): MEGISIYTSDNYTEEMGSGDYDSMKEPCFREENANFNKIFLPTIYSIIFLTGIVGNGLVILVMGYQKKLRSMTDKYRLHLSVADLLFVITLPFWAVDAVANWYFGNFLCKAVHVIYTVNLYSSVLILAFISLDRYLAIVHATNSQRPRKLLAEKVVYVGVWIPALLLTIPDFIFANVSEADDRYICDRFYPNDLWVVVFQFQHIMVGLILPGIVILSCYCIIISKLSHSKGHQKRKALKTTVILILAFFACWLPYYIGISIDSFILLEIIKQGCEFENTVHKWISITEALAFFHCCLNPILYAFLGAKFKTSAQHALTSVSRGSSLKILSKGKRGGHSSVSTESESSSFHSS
How it was run: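 CCRF-CEM T lymphoblasts (endogenous CXCR4) in HBSS/20 mM HEPES/0.1% fatty-acid-free BSA, 40,000 cells/well, dye-loaded 30 min at 37°C, then 15 min at room temperature. Compounds added at final 25,000–0.423 nM (0.5% DMSO) and calcium flux read by FDSS for 90 s.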

[2] = Metabolic stability in human liver microsomes assessed as parent compound remaining after 10 mins by LC-MS/MS analysis; format: ADME, microsome; settings: read-out: Stability
How it was run: (§1)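 Compound depletion measured by LC/MS/MS after 10 min at 37 °C in liver microsome preparations (CYP450 and other NADP-dependent enzymes). Values are % of compound remaining; duplicates in a single experiment.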

[3] = Permeability of compound at pH 7.4 by PAMPA; format: ADME; settings: read-out: permeability
How it was run: (§2)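 Compound from 10 mM DMSO stock diluted 1:100 to 100 µM (1% DMSO) in pH 7.4 or pH 5.5 donor buffer, then filtered. Lipid-coated filter membrane with pH 7.4 acceptor buffer; incubated 4 h at room temperature. UV plate reading gives Pc. Duplicates in two independent experiments unless noted.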

[4] = biological target: Muscarinic acetylcholine receptor; test: Antagonist activity at mAChR in human CCRF-CEM cells assessed as inhibition of acetylcholine-induced calcium release preincubated for 25 mins followed by acetylcholine stimulation and measured for 90 secs by calcium flux assay; format: functional, cell-based
How it was run: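 Endogenous muscarinic receptors in CCRF-CEM cells (HBSS/HEPES/BSA buffer, 40,000 cells/well, dye-loaded 30 min at 37°C). Calcium flux recorded 90 s by FDSS. IC50 by 4-parameter logistic fit against an internal control compound; duplicate wells, single experiment.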

Cytochrome P450 3A4 = Cytochrome P450 3A4 (Homo sapiens, UniProt P08684); test: Inhibition of human CYP3A4; format: ADME
Sequence of Cytochrome P450 3A4 (P08684 whole entry): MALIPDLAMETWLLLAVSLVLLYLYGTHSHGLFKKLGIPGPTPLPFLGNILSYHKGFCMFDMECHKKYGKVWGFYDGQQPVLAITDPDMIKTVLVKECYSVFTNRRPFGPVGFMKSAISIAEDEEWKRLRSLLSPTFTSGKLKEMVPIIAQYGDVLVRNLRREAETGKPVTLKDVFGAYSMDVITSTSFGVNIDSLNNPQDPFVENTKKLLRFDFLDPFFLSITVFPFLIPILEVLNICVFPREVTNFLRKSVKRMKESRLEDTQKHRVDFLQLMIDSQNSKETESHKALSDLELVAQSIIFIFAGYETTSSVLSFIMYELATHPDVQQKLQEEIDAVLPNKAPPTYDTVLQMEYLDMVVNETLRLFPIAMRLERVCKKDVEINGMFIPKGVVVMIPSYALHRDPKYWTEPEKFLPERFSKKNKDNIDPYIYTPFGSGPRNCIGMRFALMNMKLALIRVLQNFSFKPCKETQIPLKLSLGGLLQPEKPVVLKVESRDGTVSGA

Cytochrome P450 2D6 = Cytochrome P450 2D6 (Homo sapiens, UniProt P10635); test: Inhibition of recombinant human CYP2D6 expressed in insect cells microsomes using AMMC as substrate preincubated for 30 mins followed by NADP addition and measured after 45 mins by fluorescence analysis; format: ADME
Sequence of Cytochrome P450 2D6 (P10635 whole entry): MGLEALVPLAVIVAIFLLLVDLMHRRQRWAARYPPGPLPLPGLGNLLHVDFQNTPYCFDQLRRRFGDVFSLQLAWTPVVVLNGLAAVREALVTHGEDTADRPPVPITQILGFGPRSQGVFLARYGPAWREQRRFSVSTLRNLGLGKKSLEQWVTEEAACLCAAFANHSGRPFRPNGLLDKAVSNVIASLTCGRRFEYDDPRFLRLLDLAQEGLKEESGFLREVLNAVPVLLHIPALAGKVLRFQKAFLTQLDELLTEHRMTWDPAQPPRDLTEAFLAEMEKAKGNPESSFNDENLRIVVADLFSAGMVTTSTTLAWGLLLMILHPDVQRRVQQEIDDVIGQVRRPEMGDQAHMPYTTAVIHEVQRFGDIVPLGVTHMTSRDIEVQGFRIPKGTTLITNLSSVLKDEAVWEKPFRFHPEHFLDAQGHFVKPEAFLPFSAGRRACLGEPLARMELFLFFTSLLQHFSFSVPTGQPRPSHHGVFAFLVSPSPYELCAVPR

[5] = biological target: T1, C-X-C chemokine receptor type 4; test: Antagonist activity at CXCR4 in human CCRF-CEM cells assessed as inhibition of SDF-1alpha-induced calcium release preincubated for 25 mins followed by SDF-1alpha stimulation and measured for 90 secs by calcium flux assay; format: functional, cell-based
[6] = Metabolic stability in mouse liver microsomes assessed as parent compound remaining after 10 mins by LC-MS/MS analysis; format: ADME, microsome; settings: read-out: Stability; how it was run: as §1
[7] = Permeability of compound at pH 5.5 by PAMPA; format: ADME; settings: read-out: permeability; how it was run: as §2

SMILES	pEC50 [1]	remaining at 10 min [2]	Papp [3]	IC50 [4]	pIC50 (Cytochrome P450 3A4)	pIC50 (Cytochrome P450 2D6)	pIC50 [5]	remaining at 10 min [6]	Papp [7]
Cc1cnc2c(c1)CCC[C@@H]2N(C)C[C@H]1Cc2c(cccc2N2CCNCC2)CN1	< 4.52	100%	0.9 ×10⁻⁶ cm/s	> 16.7 µM	< 4.70	< 4.70			
COCCN(C[C@H]1Cc2c(cccc2N2CCNCC2)CN1)[C@H]1CCCc2cccnc21	< 4.52	90.3%	0.1 ×10⁻⁶ cm/s	5.6 µM	< 4.70	4.85	6.81	83.7%	
c1cnc2c(c1)CCC[C@@H]2N(CC1CCCCC1)C[C@H]1Cc2c(cccc2N2CCNCC2)CN1	< 4.52	81.6%	0.9 ×10⁻⁶ cm/s	> 33.3 µM	5.75	5.24	6.15	85.6%	
c1cnc2c(c1)CCC[C@@H]2N(CC1CC1)C[C@H]1Cc2c(cccc2N2CCNCC2)CN1	< 4.52	82.1%	8.7 ×10⁻⁶ cm/s	21.6 µM	< 4.70	5.07		88.3%	
Cc1cccnc1CN(C)C[C@H]1Cc2c(cccc2N2CCNCC2)CN1	< 4.52	69.2%	19.3 ×10⁻⁶ cm/s	11.1 µM	5.85	4.00			
CN(C[C@H]1Cc2c(cccc2N2C[C@@H]3C[C@H]2CN3)CN1)[C@H]1CCCc2cccnc21	< 4.52	100%		> 16.7 µM	< 4.70	< 4.70	6.84	36.3%	
FC1(F)CCC(CN(C[C@H]2Cc3c(cccc3N3CCNCC3)CN2)[C@H]2CCCc3cccnc32)CC1	< 4.52	68.6%		> 33.3 µM	5.25	5.07		76.6%	
CN(C[C@H]1Cc2c(cccc2N2CCN(c3ncccn3)CC2)CN1)[C@H]1CCCc2cccnc21	< 4.52	35.5%		0.887 µM	5.47	6.29	7.51	35.1%	36 ×10⁻⁶ cm/s
Cc1cnc(CN(C)C[C@H]2Cc3c(cccc3N3CCNCC3)CN2)c(C)c1	< 4.52			15.4 µM	< 4.70	< 4.70			
OCCN(C[C@H]1Cc2c(cccc2N2CCNCC2)CN1)[C@H]1CCCc2cccnc21	< 4.52	94.4%	1.1 ×10⁻⁶ cm/s	> 33.3 µM	< 4.70	< 4.70	6.71	60.3%	
Cc1ccc(CN(C)C[C@H]2Cc3c(cccc3N3CCNCC3)CN2)nc1	< 4.52	76.8%	22.5 ×10⁻⁶ cm/s	9.56 µM	< 4.70	4.00			
CCCN(C[C@H]1Cc2c(cccc2N2CCNCC2)CN1)[C@H]1CCCc2cccnc21	< 4.52	100%	2.65 ×10⁻⁶ cm/s	3.16 µM	< 4.70	4.92	7.49	87.4%	
CC(C)N(C[C@H]1Cc2c(cccc2N2CCNCC2)CN1)[C@H]1CCCc2cccnc21	< 4.52	75%	1.6 ×10⁻⁶ cm/s	8.34 µM	< 4.70	< 4.70	6.44	91%	
CN(C[C@H]1Cc2c(cccc2N2CCN(Cc3ccccn3)CC2)CN1)[C@H]1CCCc2cccnc21	< 4.52	4.2%		10.8 µM	5.17	4.96	8.35	40.4%	8.2 ×10⁻⁶ cm/s
CN(C[C@H]1Cc2c(cccc2N2CCNC(C)(C)C2)CN1)[C@H]1CCCc2cccnc21	< 4.52	100%		17.9 µM	< 4.70	< 4.70		44%	
CN1CCN(c2cccc3c2C[C@H](CN(C)[C@H]2CCCc4cccnc42)N(C)C3)CC1	< 4.52	83.3%	36.4 ×10⁻⁶ cm/s	> 16.7 µM	< 4.70	< 4.70	6.77	41.7%	
CN(C[C@H]1Cc2c(cccc2N2CCN(C3CC3)CC2)CN1)[C@H]1CCCc2cccnc21	< 4.52	15.5%	26.5 ×10⁻⁶ cm/s	> 33.3 µM	5.37	5.22	7.63	7%	
CN1CCN(c2cccc3c2C[C@H](CN2CCC[C@H]4CCc5cccnc5[C@H]42)NC3)CC1	< 4.52	67.8%	32.3 ×10⁻⁶ cm/s	> 16.7 µM	< 4.70	< 4.70			
CC(C)N1CCN(c2cccc3c2C[C@H](CN(C)[C@H]2CCCc4cccnc42)NC3)CC1	< 4.52	56.6%	14.3 ×10⁻⁶ cm/s	> 16.7 µM	< 4.70	5.09	7.77	15.1%	
CN(C[C@H]1Cc2c(cccc2N2CCN(c3cccc(C(F)(F)F)c3)CC2)CN1)[C@H]1CCCc2cccnc21	< 4.52	90.3%	14.1 ×10⁻⁶ cm/s	9.25 µM	5.66	5.19	< 4.78	72.3%	
CN1Cc2cccc(N3CCNCC3)c2C[C@@H]1CN(C)[C@H]1CCCc2cccnc21	< 4.52	100%	0.3 ×10⁻⁶ cm/s	26.3 µM	< 4.70	< 4.70		100%	
CN(C[C@H]1Cc2c(cccc2N2C[C@H]3C[C@@H]2CN3)CN1)[C@H]1CCCc2cccnc21	< 4.52	100%		> 16.7 µM	< 4.70	< 4.70		95.9%	
C[C@@H]1CN(c2cccc3c2C[C@H](CN(C)[C@H]2CCCc4cccnc42)NC3)C[C@H](C)N1	< 4.52	100%	3.9 ×10⁻⁶ cm/s	> 33.3 µM	< 4.70	< 4.70	7.21	85.6%	
CCN1CCN(c2cccc3c2C[C@H](CN(C)[C@H]2CCCc4cccnc42)NC3)CC1	< 4.52	0%	20.5 ×10⁻⁶ cm/s	> 33.3 µM	< 4.70	< 4.70	7.86	18.8%	
CN1CCN(c2cccc3c2C[C@H](CN(C)[C@H]2CCCc4cccnc42)NC3)CC1	< 4.52	75.8%	99.6 ×10⁻⁶ cm/s	> 33.3 µM	< 4.70	< 4.70		17%	
CCN(C[C@H]1Cc2c(cccc2N2CCNCC2)CN1)[C@H]1CCCc2cccnc21	< 4.52	79.1%	7.5 ×10⁻⁶ cm/s	8.6 µM	< 4.70	< 4.70	7.83	53.8%	
CN(C[C@H]1Cc2c(cccc2N2CCN(C3COC3)CC2)CN1)[C@H]1CCCc2cccnc21	< 4.52	83.1%	72.5 ×10⁻⁶ cm/s	> 16.7 µM	< 4.70	< 4.70		50.8%	
C[C@@H]1CN(c2cccc3c2C[C@H](CN(C)[C@H]2CCCc4cccnc42)NC3)C[C@H](C)N1C	< 4.52	24.6%	14.2 ×10⁻⁶ cm/s	15.1 µM	< 4.70	< 4.70		39.6%	
CN(C[C@H]1Cc2c(cccc2N2CCN3CCC[C@H]3C2)CN1)[C@H]1CCCc2cccnc21	< 4.52	36.6%	16.7 ×10⁻⁶ cm/s	> 16.7 µM	< 4.70	< 4.70		40.1%	
CN(C[C@@H]1Cc2c(cccc2N2CCNCC2)CN1)[C@H]1CCCc2cccnc21	< 4.52	94.2%	0.4 ×10⁻⁶ cm/s	2.1 µM	< 4.70	< 4.70	6.50	54.6%	
